These results are taken from ChEMBL document CHEMBL4425140, “Discovery of a Potent and Selective Coactivator Associated Arginine Methyltransferase 1 (CARM1) Inhibitor by Virtual Screening” (J Med Chem, 2016).

Assay [1] deals with T1, Histone-arginine methyltransferase CARM1 (Homo sapiens) (UniProt Q86X55).
T1 sequence (whole entry): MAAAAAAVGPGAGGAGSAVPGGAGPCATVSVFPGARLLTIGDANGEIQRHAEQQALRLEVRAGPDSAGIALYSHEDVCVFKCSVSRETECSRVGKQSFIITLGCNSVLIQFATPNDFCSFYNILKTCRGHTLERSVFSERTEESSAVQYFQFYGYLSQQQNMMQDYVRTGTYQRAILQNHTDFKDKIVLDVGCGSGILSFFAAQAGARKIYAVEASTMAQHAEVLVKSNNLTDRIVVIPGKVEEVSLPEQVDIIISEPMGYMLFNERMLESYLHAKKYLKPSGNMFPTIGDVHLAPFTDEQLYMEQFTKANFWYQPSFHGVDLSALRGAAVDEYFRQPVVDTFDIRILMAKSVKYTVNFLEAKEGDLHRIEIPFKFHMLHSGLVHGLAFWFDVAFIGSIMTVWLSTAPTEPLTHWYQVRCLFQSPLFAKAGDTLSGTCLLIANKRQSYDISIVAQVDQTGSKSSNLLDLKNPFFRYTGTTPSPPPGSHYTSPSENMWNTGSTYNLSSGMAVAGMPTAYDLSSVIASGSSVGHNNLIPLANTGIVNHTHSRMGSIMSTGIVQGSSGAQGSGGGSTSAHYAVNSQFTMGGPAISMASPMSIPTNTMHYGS
Put plainly: Inhibition of CARM1 in HEK293 cells assessed as reduction in BAF155 methylation at 10 uM incubated for 48 hrs by SDS-PAGE and immunoblotting.

Assay [2] deals with T2, Histone-arginine methyltransferase CARM1 (Homo sapiens, UniProt Q86X55).
T2 sequence (Q86X55 whole entry): T1 sequence (whole entry)
Put plainly: Inhibition of full-length Halo-tagged human CARM1 (1 to 608 residues) expressed in 293-F cells using [3H]-SAM and biotinylated histone peptides by scintillation proximity based radiometric assay. Type of assay: cell-based.

In assay [3] the target is Protein arginine N-methyltransferase 6 (Homo sapiens, UniProt Q96LA8). Put plainly: Inhibition of PRMT6 (unknown origin).
Chain of Protein arginine N-methyltransferase 6 (Q96LA8 whole entry): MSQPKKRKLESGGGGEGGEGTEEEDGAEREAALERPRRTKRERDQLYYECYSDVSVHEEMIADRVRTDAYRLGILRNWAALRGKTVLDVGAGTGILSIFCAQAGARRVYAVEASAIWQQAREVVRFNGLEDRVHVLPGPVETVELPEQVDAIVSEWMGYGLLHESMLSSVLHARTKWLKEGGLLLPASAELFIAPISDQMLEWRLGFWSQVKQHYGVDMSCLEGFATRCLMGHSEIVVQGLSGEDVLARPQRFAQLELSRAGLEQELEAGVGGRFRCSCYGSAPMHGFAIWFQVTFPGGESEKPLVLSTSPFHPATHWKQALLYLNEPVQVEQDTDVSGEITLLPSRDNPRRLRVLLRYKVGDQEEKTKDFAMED
Assay [4] addresses Protein arginine N-methyltransferase 8 (Homo sapiens, UniProt Q9NR22). The assay can be described thus: Inhibition of PRMT8 (unknown origin).
In assay [5] the target is T2, Histone-arginine methyltransferase CARM1. Put plainly: Binding affinity to full-length Halo-tagged human CARM1 (1 to 608 residues) expressed in 293-F cells by surface plasmon resonance assay. In short, it runs like this: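 About 4500 RU of CARM1 amine-coupled to a CM5 chip, blank cell used for reference subtraction. Compounds serially diluted in DMSO, then into HBS-EP buffer at 5% DMSO final. Contact time 30 s at 75 μL/min.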

Assay [6] has as its target T1, Histone-arginine methyltransferase CARM1 (Homo sapiens). Put plainly: Inhibition of full-length Halo-tagged human CARM1 (1 to 608 residues) expressed in 293-F cells at 10 uM using [3H]-SAM and biotinylated histone peptides by scintillation proximity based radiometric assay. The class given is cell-based. In short, it runs like this: (§1)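 Radiometric scintillation proximity assay. Tag-cleaved full-length human CARM1 (1–608) at 25 nM, with 0.7 μM C-terminally biotinylated H3 1–25 peptide and 1.9 μM [3H]-SAM in 20 mM bicine pH 8.5. Transfer of tritiated methyl to the peptide counted as cpm. Single compound concentration per line.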

Assay [7] shares this target. The assay can be described thus: Inhibition of full-length Halo-tagged human CARM1 (1 to 608 residues) expressed in 293-F cells at 50 uM using [3H]-SAM and biotinylated histone peptides by scintillation proximity based radiometric assay. The class given is cell-based. The method, boiled down:
as §1

Assay [8] shares this target. The assay can be described thus: Binding affinity to full-length Halo-tagged human CARM1 (1 to 608 residues) expressed in 293-F cells assessed as change in melting temperature by Sypro orange dye based differential scanning fluorimetry. The class given is cell-based.
The target is the same in assay [9]. The assay can be described thus: Binding affinity to full-length Halo-tagged human CARM1 (1 to 608 residues) expressed in 293-F cells assessed as change in melting temperature in presencee of SAM by Sypro orange dye based differential scanning fluorimetry. Type of assay: cell-based.
The target is the same in assay [10]. Put plainly: Binding affinity to full-length Halo-tagged human CARM1 (1 to 608 residues) expressed in 293-F cells assessed as change in aggregation temperature by differential static light scattering. Type of assay: cell-based. In short, it runs like this: (§2)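 Full-length human CARM1 (residues 1–608) expressed as a HaloTag fusion in FreeStyle 293-F cells, HaloTag-purified, tag removed with TEV. Heated from 30 to 80 °C at 1 °C/min; aggregation temperature shift read by static light scattering.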

Assay [11] shares this target. Put plainly: Binding affinity to full-length Halo-tagged human CARM1 (1 to 608 residues) expressed in 293-F cells assessed as change in aggregation temperature in presence of SAM by differential static light scattering. The class given is cell-based. In short, it runs like this: as §2
In assay [12] the target is T3, Protein arginine N-methyltransferase 7 (Homo sapiens, UniProt Q9NVM4).
T3 sequence (Q9NVM4 whole entry): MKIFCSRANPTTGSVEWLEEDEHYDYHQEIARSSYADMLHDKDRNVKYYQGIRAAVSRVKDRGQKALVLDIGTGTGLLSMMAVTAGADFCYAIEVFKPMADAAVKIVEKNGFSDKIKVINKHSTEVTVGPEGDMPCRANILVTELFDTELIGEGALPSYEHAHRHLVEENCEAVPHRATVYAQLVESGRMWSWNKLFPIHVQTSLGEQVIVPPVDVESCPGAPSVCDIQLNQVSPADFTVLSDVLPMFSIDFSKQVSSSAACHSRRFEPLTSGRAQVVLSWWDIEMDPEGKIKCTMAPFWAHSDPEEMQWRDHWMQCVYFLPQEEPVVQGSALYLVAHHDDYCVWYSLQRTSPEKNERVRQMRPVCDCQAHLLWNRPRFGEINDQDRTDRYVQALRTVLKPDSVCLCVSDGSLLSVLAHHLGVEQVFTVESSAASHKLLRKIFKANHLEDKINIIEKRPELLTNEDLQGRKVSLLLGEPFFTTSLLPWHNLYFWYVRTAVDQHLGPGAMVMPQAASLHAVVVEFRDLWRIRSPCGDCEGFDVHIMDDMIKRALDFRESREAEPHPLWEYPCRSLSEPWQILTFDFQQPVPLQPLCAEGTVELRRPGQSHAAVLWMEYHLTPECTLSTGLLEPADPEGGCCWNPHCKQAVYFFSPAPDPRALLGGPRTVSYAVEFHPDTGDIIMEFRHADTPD
Put plainly: Inhibition of PRMT7 (unknown origin).

For assay [13], the target named is Protein arginine N-methyltransferase 1 (Homo sapiens, UniProt Q99873). The assay can be described thus: Inhibition of PRMT1 (unknown origin).
Chain of Protein arginine N-methyltransferase 1 (Q99873 whole entry, the tested form may be a part): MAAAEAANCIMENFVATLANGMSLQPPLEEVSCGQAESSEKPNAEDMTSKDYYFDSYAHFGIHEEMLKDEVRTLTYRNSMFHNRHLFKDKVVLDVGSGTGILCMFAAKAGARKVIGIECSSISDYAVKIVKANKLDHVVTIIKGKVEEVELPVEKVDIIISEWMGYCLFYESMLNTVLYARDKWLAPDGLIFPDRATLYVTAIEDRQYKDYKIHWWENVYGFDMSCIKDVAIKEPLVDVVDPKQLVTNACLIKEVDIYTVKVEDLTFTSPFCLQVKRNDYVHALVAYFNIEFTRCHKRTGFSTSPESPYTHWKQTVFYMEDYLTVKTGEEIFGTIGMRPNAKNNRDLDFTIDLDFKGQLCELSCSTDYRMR
Assay [14] addresses T1, Histone-arginine methyltransferase CARM1 (Homo sapiens). The assay can be described thus: Non-competitive inhibition of full-length Halo-tagged human CARM1 (1 to 608 residues) expressed in 293-F cells using [3H]-SAM and increasing biotinylated histone peptides by scintillation proximity based radiometric assay. Type of assay: cell-based.
Assay [15] shares this target. Put plainly: Non-competitive inhibition of full-length Halo-tagged human CARM1 (1 to 608 residues) expressed in 293-F cells using increasing [3H]-SAM and biotinylated histone peptides by scintillation proximity based radiometric assay. Type of assay: cell-based.
For assay [16] the target is unchanged. Put plainly: Inhibition of CARM1 in HEK293 cells assessed as reduction in BAF155 methylation at 1 uM incubated for 48 hrs by SDS-PAGE and immunoblotting.
Assay [17] in a line: Selectivity index, ratio of IC50 for RMT6 (unknown origin) to IC50 for full-length Halo-tagged human CARM1 (1 to 608 residues) expressed in 293-F cells. Type of assay: cell-based.
In assay [18] the target is Protein arginine N-methyltransferase 3 (Homo sapiens, UniProt O60678). The assay can be described thus: Inhibition of PRMT3 (unknown origin).
Chain of Protein arginine N-methyltransferase 3 (O60678 whole entry): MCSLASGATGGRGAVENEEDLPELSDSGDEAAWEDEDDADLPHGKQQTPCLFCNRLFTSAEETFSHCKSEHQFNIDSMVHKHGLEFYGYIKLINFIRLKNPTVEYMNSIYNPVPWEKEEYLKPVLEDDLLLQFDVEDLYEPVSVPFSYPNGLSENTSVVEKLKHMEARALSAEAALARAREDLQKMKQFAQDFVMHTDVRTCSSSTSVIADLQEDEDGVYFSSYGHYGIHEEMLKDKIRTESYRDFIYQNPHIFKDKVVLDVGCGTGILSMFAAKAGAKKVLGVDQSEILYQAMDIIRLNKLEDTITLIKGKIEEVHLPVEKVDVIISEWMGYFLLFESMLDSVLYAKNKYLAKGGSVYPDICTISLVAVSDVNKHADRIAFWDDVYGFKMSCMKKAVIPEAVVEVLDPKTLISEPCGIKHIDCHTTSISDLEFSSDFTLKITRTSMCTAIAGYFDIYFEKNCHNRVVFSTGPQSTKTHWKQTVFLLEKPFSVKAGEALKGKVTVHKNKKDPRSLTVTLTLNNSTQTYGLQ
Assay [19] has as its target Protein arginine N-methyltransferase 5 (Homo sapiens, UniProt O14744). The assay can be described thus: Inhibition of PRMT5 (unknown origin).

Calls of active or inactive are those of the source. The rule behind the calls is not given here.

Chain of Protein arginine N-methyltransferase 8 (Q9NR22 whole entry, the tested form may be a part): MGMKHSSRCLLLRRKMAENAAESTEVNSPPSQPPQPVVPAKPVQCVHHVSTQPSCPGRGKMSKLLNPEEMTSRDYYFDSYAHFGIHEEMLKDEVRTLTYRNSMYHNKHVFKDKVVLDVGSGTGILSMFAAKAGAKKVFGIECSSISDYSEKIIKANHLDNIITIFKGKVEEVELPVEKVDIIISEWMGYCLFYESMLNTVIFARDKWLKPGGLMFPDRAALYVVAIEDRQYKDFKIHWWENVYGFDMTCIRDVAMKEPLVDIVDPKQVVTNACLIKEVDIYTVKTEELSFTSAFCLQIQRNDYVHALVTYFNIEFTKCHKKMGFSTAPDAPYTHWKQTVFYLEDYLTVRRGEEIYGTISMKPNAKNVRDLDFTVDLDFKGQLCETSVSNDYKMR
Chain of Protein arginine N-methyltransferase 5 (O14744 whole entry): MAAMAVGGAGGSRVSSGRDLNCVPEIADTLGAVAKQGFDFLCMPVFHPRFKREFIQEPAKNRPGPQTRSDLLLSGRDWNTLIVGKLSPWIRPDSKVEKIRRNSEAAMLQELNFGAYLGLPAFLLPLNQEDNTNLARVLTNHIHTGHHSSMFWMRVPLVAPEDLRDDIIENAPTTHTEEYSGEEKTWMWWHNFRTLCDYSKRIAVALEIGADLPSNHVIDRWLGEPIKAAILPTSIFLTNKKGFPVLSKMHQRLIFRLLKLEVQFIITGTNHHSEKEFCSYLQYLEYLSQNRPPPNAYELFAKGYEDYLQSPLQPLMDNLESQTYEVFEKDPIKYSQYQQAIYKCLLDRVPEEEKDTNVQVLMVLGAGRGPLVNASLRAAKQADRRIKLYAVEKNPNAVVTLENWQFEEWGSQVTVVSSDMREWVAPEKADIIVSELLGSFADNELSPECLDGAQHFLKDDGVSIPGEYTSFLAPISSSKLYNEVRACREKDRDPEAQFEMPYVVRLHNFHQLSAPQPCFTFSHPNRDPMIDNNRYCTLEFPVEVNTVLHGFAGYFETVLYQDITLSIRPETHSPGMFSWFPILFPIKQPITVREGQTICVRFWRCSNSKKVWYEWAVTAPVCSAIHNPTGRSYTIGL

As to `CNCCN1CCC(OCc2ccccc2)CC1`, the inhibition result in assay [1] is “Active”.

For `CC(C)(N)C(=O)NCc1cccnc1Oc1ccc(F)cc1F`, the IC50 entry in assay [2] and in assay [3] was “Not Active” each time.

As for `CN[C@@H](C)C(=O)NCc1cccnc1Oc1ccc(F)cc1F`, the IC50 entry in assay [2] and in assay [3] was “Not Active” each time.

Consider `Cc1cc(OCCNCCN)ccc1C(C)C`, for which the values for the IC50 entry in assay [4], in assay [2] (read-out: IC50) and in [3] were “Not Active”, 16.6 µM and “Not Active”, respectively. The Kd entry in assay [5] is “Not Active”.

As to `C[C@H](N)C(=O)NCc1cccnc1N(C)Cc1ccccc1`, the IC50 result is “Not Active” in assay [4], greater than 30 µM in [2] (read-out: IC50) and “Not Active” in assay [3]. Besides, the inhibition entry in [6] and in assay [7] was “Active” throughout.

With `CC(N)C(=O)NCc1ccccc1` (configuration not stated), the IC50 result is “Not Active” in assay [4], greater than 20 µM in assay [2] (read-out: IC50) and “Not Active” in assay [3]. The inhibition result in [6] and in assay [7] was “Active” throughout.

As for `C[C@@H](N)C(=O)NCc1cccnc1Oc1ccc(F)cc1F`, the IC50 was greater than 40 µM in [2] (read-out: IC50) and “Not Active” in assay [3].

With `C[C@H](N)C(=O)NCc1cccnc1Oc1ccc(F)cc1F`, the ΔTm in [8] was 2.1 °C; in assay [10], 1.9 °C. The result in assay [9] and in [11] was Active. The IC50 entry is “Not Active” in assay [4], 1.9 µM in assay [2] (read-out: IC50) and 14 µM in assay [3] (read-out: IC50). In addition, the inhibition result in [6] and in assay [7] was “Active” in each case. The Kd in [5] (read-out: Kd) amounted to 9 µM.

Regarding `Cc1cc(C)n(-c2ccc(CNC(=O)C(C)N)cc2)n1` (configuration not stated), the IC50 entry in assay [2] and in assay [3] was “Not Active” each time.

`CNCC(=O)NCc1cccnc1Oc1ccc(F)cc1F`: the IC50 entry in assay [2] and in assay [3] was “Not Active” in each case.

Turning to `NC1(C(=O)NCc2cccnc2Oc2ccc(F)cc2F)CC1`, the IC50 result in assay [2] and in assay [3] was “Not Active” throughout.

In the case of `CNCCN1CCCC1`, the results for the 50% inhibitory concentration (IC50) in assay [4] (read-out: IC50), in assay [2] (read-out: IC50) and in [3] (read-out: IC50) were 10 µM, 3.1 µM and 1.9 µM, respectively. In addition, the inhibition result in assay [6] and in [7] was “Active” throughout.

Consider `NCC(=O)NCc1cccnc1Oc1ccc(F)cc1F`, for which the IC50 entry in assay [3] is “Not Active”.

On to `CCC(c1ccc(OC)cc1)N(C)CCN` (configuration not stated), for which the IC50 entry in [4] is “Not Active”; in [2], “Not Active”; in assay [3] (read-out: IC50), greater than 25 µM.

Turning to `NCCN1CCC(c2nnc(Cn3ccnc3)n2C2CC2)CC1`, the IC50 result in [4] is “Not Active”; in assay [2] (read-out: IC50) it was greater than 50 µM; in assay [3] it was “Not Active”. The inhibition result in [6] and in assay [7] was “Active” each time.

For the molecule `CNCCNC1CCN(c2cccc(-c3ccnc(C)n3)c2)CC1`, the IC50 in assay [4] (read-out: IC50) turned out to be 26 µM; in assay [2] (read-out: IC50), 11.1 µM; in assay [3] (read-out: IC50) it was 8.9 µM. The inhibition entry in assay [6] and in [7] was “Active” each time.

On to `NCC(=O)NCCc1ccccc1`, for which the concentration for half-maximal inhibition (IC50) result is “Not Active” in [4], 20.5 µM in [2] (read-out: IC50) and “Not Active” in assay [3]. In addition, the Kd result in assay [5] is “Not Active”.

For `CN(CCN)Cc1ccccc1`, the IC50 in assay [4] (read-out: IC50) was 6 µM; in assay [2] (read-out: IC50), 7.5 µM; in assay [3] (read-out: IC50), 2.5 µM. The inhibition result in assay [6] and in assay [7] was “Active” throughout.

For `Cc1cc(C)cc(Oc2ccc(CNC(=O)[C@H](C)N)cc2C)c1`, the IC50 in assay [12] is greater than 100 µM; in assay [13] it was greater than 100 µM; in [4] (read-out: IC50), greater than 50 µM; in assay [2] (read-out: IC50), 0.05 µM; in [3] (read-out: IC50), 5.2 µM; in assay [18], greater than 100 µM. In [19], this molecule showed an IC50 greater than 100 µM. Besides, the inhibition result in assay [1] and in assay [16] was “inactive” each time. Besides, the inhibition entry in assay [14] and in assay [15] was “Active” throughout. Also, the Ratio IC50 in assay [17] was greater than 100.

As for `CC(Cc1c[nH]c2ccccc12)NC(=O)CN` (configuration not stated), the 50% inhibitory concentration (IC50) entry in assay [4] is “Not Active”; in [2] (read-out: IC50), greater than 65 µM; in assay [3], “Not Active”. Also, the inhibition entry in assay [6] and in [7] was “Active” in each case.
